Experimental data taken from ChEMBL document CHEMBL1147722, “Discovery of proline sulfonamides as potent and selective hepatitis C virus NS5b polymerase inhibitors. Evidence for a new NS5b polymerase binding site” (J Med Chem, 2006).

Key:
[1] = biological target: RNA-directed RNA polymerase (Hepacivirus hominis, UniProt O39930); assay: Inhibition of HCV NS5B RNA dependent RNA polymerase
[2] = biological target: NS3 (Hepatitis C virus, UniProt A3EZJ3); assay: Inhibition of HCV helicase; design: species or system Hepacivirus hominis
Chain of NS3 (A3EZJ3 whole entry): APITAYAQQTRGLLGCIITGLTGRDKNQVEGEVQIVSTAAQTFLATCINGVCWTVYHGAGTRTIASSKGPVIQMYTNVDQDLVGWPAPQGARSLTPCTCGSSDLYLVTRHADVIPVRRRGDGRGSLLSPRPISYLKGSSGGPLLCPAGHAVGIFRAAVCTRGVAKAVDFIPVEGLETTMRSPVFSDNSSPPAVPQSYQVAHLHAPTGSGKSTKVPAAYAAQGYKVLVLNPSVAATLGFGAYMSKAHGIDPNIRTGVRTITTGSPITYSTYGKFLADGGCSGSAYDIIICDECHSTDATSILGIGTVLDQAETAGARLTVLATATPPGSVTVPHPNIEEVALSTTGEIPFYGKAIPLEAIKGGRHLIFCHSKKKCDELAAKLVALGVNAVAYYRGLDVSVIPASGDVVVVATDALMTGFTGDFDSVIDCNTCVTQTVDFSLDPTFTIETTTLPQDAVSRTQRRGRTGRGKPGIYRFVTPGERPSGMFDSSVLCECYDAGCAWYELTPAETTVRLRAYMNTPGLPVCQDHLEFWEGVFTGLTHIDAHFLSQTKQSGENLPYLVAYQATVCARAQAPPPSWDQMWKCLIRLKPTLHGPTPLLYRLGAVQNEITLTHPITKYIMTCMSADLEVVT

[3] = biological target: Human immunodeficiency virus type 1 reverse transcriptase (Human immunodeficiency virus 1, UniProt Q72547); assay: Inhibition of HIV reverse transcriptase
[4] = biological target: DNA polymerase beta (Homo sapiens, UniProt P06746); assay: Inhibition of human polymerase beta
[5] = Permeability at pH 7.4 by PAMPA assay; assay type: ADME; conditions: read-out: permeability
[6] = Permeability from apical to basolateral side of the Caco-2 cell; assay type: ADME, cell-based; conditions: human, read-out: permeability
[7] = system: Vero; assay: Cytotoxicity against Vero cell line; assay type: functional, cell-based; conditions: Chlorocebus sabaeus
Summary of the method: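 Cytotoxicity read by MTS assay on actively growing cells: Vero cells for line 1, clone A cells for line 2. IC50 was determined in each assay.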

Chain of RNA-directed RNA polymerase (O39930 whole entry): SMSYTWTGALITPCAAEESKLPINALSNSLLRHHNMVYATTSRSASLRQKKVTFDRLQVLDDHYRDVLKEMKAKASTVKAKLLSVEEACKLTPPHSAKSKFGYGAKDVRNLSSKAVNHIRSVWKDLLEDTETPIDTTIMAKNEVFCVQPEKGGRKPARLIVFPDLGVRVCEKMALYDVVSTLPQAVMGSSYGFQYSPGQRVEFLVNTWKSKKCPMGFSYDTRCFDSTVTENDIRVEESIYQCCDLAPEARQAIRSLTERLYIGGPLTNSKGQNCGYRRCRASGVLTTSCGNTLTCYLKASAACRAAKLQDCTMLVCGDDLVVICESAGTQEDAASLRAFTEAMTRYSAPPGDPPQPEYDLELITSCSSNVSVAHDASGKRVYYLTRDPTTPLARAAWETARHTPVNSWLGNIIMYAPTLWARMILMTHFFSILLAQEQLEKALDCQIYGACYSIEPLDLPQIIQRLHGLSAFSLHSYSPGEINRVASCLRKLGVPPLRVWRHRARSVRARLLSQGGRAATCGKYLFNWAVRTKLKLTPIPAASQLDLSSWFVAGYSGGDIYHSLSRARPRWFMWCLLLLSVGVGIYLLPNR

Row | IC50 [1] | Structure (SMILES) | other results
1 | 2100 nM | O=C(O)[C@@H]1CCCN1S(=O)(=O)c1cc(F)cc(Cl)c1O | –
2 | 770 nM | O=C(O)[C@@H]1CCCN1S(=O)(=O)c1cc(Cl)cc(Cl)c1O | –
3 | 2000 nM | O=C(O)[C@@H]1CCCCN1S(=O)(=O)c1cc(Cl)cc(Cl)c1O | –
4 | 7100 nM | O=C(O)[C@H]1CCCCN1S(=O)(=O)c1cc(Cl)cc(Cl)c1O | –
5 | 260 nM | O=C(O)[C@@H]1CCCN1S(=O)(=O)c1cc(Cl)cc(Br)c1O | –
6 | 80 nM | O=C(O)[C@@H]1CCCN1S(=O)(=O)c1cc(Cl)c(Cl)c(Cl)c1O | Papp [5]: 0.02 ×10⁻⁶ cm/s; Papp A→B [6]: 0.4 ×10⁻⁶ cm/s; IC50 [7]: > 100000 nM
7 | 7900 nM | O=C(O)[C@H]1CCCN1S(=O)(=O)c1cc(Cl)cc(Cl)c1O | –

Continued, compound first:

Row | Structure (SMILES) | IC50 [1] | other results
8 | O=C(O)[C@@H]1CCCN1S(=O)(=O)c1cc(Cl)cc(Cl)c1 | > 20000 nM | –
9 | Cc1cc(NC(=O)c2ccccc2)c(S(=O)(=O)N2CCC[C@H]2C(=O)O)cc1Cl | > 20000 nM | –
10 | Nc1ccccc1S(=O)(=O)N1CCC[C@H]1C(=O)O | > 20000 nM | –
11 | Cc1cc(N)c(S(=O)(=O)N2CCC[C@H]2C(=O)O)cc1Cl | 5950 nM | –
12 | Cc1cc(S(=O)(=O)N2CCC[C@H]2C(=O)O)c(N)cc1Cl | – | IC50 [2]: > 75000 nM; IC50 [3]: > 100000 nM; IC50 [4]: > 100000 nM
13 | O=S(=O)(c1cc(Cl)cc(Cl)c1O)N1CCC[C@H]1c1nn[nH]n1 | 560 nM | –
14 | CC(=O)Nc1cc(C)c(Cl)cc1S(=O)(=O)N1CCC[C@H]1C(=O)O | > 20000 nM | –
15 | COC(=O)[C@@H]1CCCN1S(=O)(=O)c1cc(Cl)cc(Cl)c1O | > 20000 nM | –
16 | O=S(=O)(c1cc(Cl)cc(Cl)c1O)N1CCCC1 | 4800 nM | –
17 | N#C[C@@H]1CCCN1S(=O)(=O)c1cc(Cl)cc(Cl)c1O | 1400 nM | –
18 | O=C(O)C1CSCN1S(=O)(=O)c1cc(Cl)cc(Cl)c1O (single isomer, unassigned; 33) | 240 nM | –
19 | O=C(O)C1CSCN1S(=O)(=O)c1cc(Cl)cc(Cl)c1O (single isomer, unassigned; 34) | 1700 nM | –
